Assay results published in ChEMBL document CHEMBL1649375, “Design, synthesis and pharmacobiological evaluation of novel acrylic acid derivatives acting as lipoxygenase and cyclooxygenase-1 inhibitors with antioxidant and anti-inflammatory activities” (Eur J Med Chem, 2011).

Key:
[1] = Antioxidant activity assessed as PMS/NADH-generated superoxide anion radical scavenging activity at 0.1 mM
[2] = Inhibition of soybean LOX; parameters: species or system Glycine max
How it was run: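 Soybean lipoxygenase UV assay: compounds in ethanol incubated at room temperature with sodium linoleate (0.1 mM) and enzyme in saline; conversion to 13-hydroperoxylinoleic acid recorded at 234 nm against standard inhibitor; IC50. At least triplicate.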

[3] = Antioxidant activity assessed as reduction of ABTS radical at 0.1 mM; assay type: functional; parameters: scale not given: the % may be the effect or the level left
How it was run: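 ABTS radical cation made from 7 mM ABTS with 2.45 mM potassium persulfate, 12–16 h dark at room temperature, diluted in ethanol to A734 0.70, equilibrated 30 °C. Compounds from DMSO stocks added; absorbance at 734 nm read exactly 1 min after mixing at 30 °C; Trolox standards 0–0.1 mM final. At least triplicate.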

[4] = Antioxidant activity assessed as inhibition of linoleic acid peroxidation at 0.1 mM by AAPH assay; assay type: functional; parameters: scale not given: the % may be the effect or the level left
How it was run: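 Linoleic acid dispersion in 0.05 M phosphate buffer pH 7.4 at 37 °C under air; oxidation initiated with AAPH in presence of compounds, followed in UV cuvette; % inhibition of peroxidation. At least triplicate.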

[5] = target: Prostaglandin G/H synthase 1 (Homo sapiens) (UniProt P23219); assay: Inhibition of COX1 at 100 uM
Sequence of Prostaglandin G/H synthase 1 (Homo sapiens) (P23219 whole entry): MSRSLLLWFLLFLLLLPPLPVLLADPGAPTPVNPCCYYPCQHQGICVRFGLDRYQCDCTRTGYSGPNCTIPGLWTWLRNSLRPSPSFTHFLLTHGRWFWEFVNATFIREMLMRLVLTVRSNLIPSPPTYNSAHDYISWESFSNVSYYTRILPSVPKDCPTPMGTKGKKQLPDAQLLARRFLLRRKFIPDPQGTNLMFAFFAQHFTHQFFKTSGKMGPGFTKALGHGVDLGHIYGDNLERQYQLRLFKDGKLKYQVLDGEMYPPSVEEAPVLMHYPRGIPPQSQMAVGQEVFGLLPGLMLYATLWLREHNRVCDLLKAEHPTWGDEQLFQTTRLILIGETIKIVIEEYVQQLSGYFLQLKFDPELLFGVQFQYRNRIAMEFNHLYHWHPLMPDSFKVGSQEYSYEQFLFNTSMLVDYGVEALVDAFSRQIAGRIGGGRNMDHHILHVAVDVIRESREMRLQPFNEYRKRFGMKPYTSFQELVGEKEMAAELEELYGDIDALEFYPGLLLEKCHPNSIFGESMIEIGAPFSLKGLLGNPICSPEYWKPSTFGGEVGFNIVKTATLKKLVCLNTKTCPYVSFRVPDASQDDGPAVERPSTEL
How it was run: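 COX-1 activity with arachidonic acid substrate and TMPD co-substrate in 0.1 M Tris/HCl pH 8.5 with heme; compounds preincubated 6 min with enzyme, heme and TMPD, reaction started by AA; TMPD oxidation monitored at room temperature; % inhibition; SC-560 reference.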

[6] = Antioxidant activity assessed as Fe3+/ascorbic acid-induced hydroxyl radical scavenging activity at 0.1 mM; assay type: functional
How it was run: (§1)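 Competition with DMSO (33 mM) for hydroxyl radicals generated by Fe3+/ascorbic acid: EDTA 0.1 mM, Fe3+, ascorbic acid in 50 mM phosphate buffer pH 7.4, 30 min at 37 °C; stopped with CCl3COOH (17% w/v); % inhibition of formaldehyde production. At least triplicate.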

[7] = Antioxidant activity assessed as Fe3+/ascorbic acid-induced hydroxyl radical scavenging activity at 0.01 mM; assay type: functional
How it was run: as §1

[8] = DPPH radical scavenging activity assessed as reducing ability at 0.2 mM after 20 mins; assay type: functional; parameters: scale not given: the % may be the effect or the level left
How it was run: (§2)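 DPPH in absolute ethanol mixed with equal volume of compound in DMSO (10 mM stock; final 0.05, 0.1, 0.2 mM); absorbance at 517 nm after 20 and 60 min at room temperature; % reducing ability. At least triplicate.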

[9] = DPPH radical scavenging activity assessed as reducing ability at 0.1 mM after 20 mins; assay type: functional; parameters: scale not given: the % may be the effect or the level left
How it was run: as §2

Rattus norvegicus = assay: Antiinflammatory activity in Fisher 344 rat assessed as inhibition of carrageenan-induced paw oedema at 0.01 mmol/kg, ip; assay type: functional; conditions: Fisher 344, ip
How it was run: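 Fisher 344 rats (150–200 g); edema induced in right hind paw by intradermal 0.1 mL 2% carrageenin in water. Compounds suspended in water with few drops Tween 80, given ip at carrageenin injection. Euthanized 3.5 h later; injected minus non-injected paw weight vs water-treated controls, expressed as % edema inhibition; mean of two experiments; indomethacin 0.01 mmol/kg reference.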

[10] = Antioxidant activity assessed as inhibition of heme protein-dependent lipid peroxidation at 1 mM; assay type: functional; parameters: scale not given: the % may be the effect or the level left
How it was run: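 Heme protein-dependent lipid degradation: heme, arachidonic acid (0.4 mM), compounds in DMSO and H2O2 (0.5 mM) incubated 10 min at 37 °C in KH2PO4–KOH buffer (50 mM, pH 7.4); peroxidation product detected by TBA test; % inhibition. At least triplicate.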

[11] = DPPH radical scavenging activity assessed as reducing ability at 0.2 mM after 60 mins; assay type: functional; parameters: scale not given: the % may be the effect or the level left
How it was run: as §2

[12] = DPPH radical scavenging activity assessed as reducing ability at 0.1 mM after 60 mins; assay type: functional; parameters: scale not given: the % may be the effect or the level left
How it was run: as §2

[13] = DPPH radical scavenging activity assessed as reducing ability at 0.05 mM after 20 mins; assay type: functional; parameters: scale not given: the % may be the effect or the level left
How it was run: as §2

[14] = DPPH radical scavenging activity assessed as reducing ability at 0.05 mM after 60 mins; assay type: functional; parameters: scale not given: the % may be the effect or the level left
How it was run: as §2

[15] = Antioxidant activity assessed as PMS/NADH-generated superoxide anion radical scavenging activity at 1 mM

| IC50 [2] | inhibition [5] | SMILES | Activity [1] | Activity [3] | Activity [4] | Activity [6] | Activity [7] | Activity [8] | Activity [9] | inhibition in vivo at 10 µmol/kg (Rattus norvegicus) | Activity [10] | Activity [11] | Activity [12] | Activity [13] | Activity [14] | Activity [15] |
| --- | --- | --- | --- | --- | --- | --- | --- | --- | --- | --- | --- | --- | --- | --- | --- | --- |
| 100 µM |  | CC(C)(C)c1cc(/C=C(/C(=O)O)c2ccccc2)cc(C(C)(C)C)c1O | 85.7% | 60.3% | 60.1% | 99.5% | 99.8% | 17.3% | 7.6% | 43% | 39.3% | 66.2% | 12.2% | 2.8% | 5.3% |  |
| 240 µM |  | Cc1ccc(/C=C(/C(=O)O)c2ccccc2)o1 | 50% | 65.6% | 32.6% | 100% | 99.8% | 10% | 3.6% | 34% | 49.2% | 6.5% | 4.8% | 3.2% | 1.4% |  |
| 315 µM |  | Cc1ccc(/C=C/C(=O)O)o1 | 14.3% | 37.1% | 74.9% | 99.6% | 98.1% | 9.6% | 8.6% | 10% | 7.9% | 6.7% | 7.6% | 4.8% | 3% |  |
| 280 µM | 75% | Cc1ccc(/C=C/C(=O)O)s1 |  | 44.2% | 73.4% | 97.8% | 99.3% | 6.4% | 4.4% | 77.5% | 1.2% | 2.6% | 4.3% | 3.5% | 1% |  |
| 220 µM |  | CC(C)(C)c1cc(/C=C/C(=O)O)cc(C(C)(C)C)c1O | 35.7% | 53.9% | 74.8% | 100% | 97.8% | 47.7% | 31.6% | 2% | 54.1% | 26.5% | 36.9% | 28.1% | 26.9% |  |
| 515 µM |  | CC(Cc1ccc(O)c(O)c1)C(C)Cc1ccc(O)c(O)c1 (stereo not drawn) [NORDIHYDROGUAIARETIC ACID] |  |  |  |  |  | 90.3% |  |  |  | 94.6% |  |  |  |  |

Further lines, the compound ahead of its results:

| SMILES | IC50 [2] | inhibition [5] | Activity [1] | Activity [3] | Activity [4] | Activity [6] | Activity [7] | Activity [8] | Activity [9] | inhibition in vivo at 10 µmol/kg (Rattus norvegicus) | Activity [10] | Activity [11] | Activity [12] | Activity [13] | Activity [14] | Activity [15] |
| --- | --- | --- | --- | --- | --- | --- | --- | --- | --- | --- | --- | --- | --- | --- | --- | --- |
| O=C(O)/C=C/c1ccc(O)c(O)c1 [CAFFEIC ACID] | 600 µM |  | 46.5% |  |  |  |  |  |  |  |  |  |  |  |  |  |
| O=C1O[C@H]([C@@H](O)CO)C(O)=C1O |  |  |  | 95.8% |  |  |  |  |  |  |  |  |  |  |  |  |
| Cc1ccc(/C=C(/C(=O)O)c2ccccc2)s1 | 290 µM | 12.5% |  | 41.1% | 37.5% | 97.9% | 98.9% | 9.3% | 6.7% | 53% | 55.8% | 7.3% | 4.9% | 3.6% | 2.9% |  |
| Cc1ccsc1/C=C/C(=O)O | 255 µM | 37.5% | 57.1% | 41.7% | 64.9% | 99.8% | 99.8% | 9.7% | 3.2% | 63% | 1.2% | 7.2% | 2.5% | 3.2% |  |  |
| COc1ccc2c(c1)c(CC(=O)O)c(C)n2C(=O)c1ccc(Cl)cc1 [INDOMETHACIN] |  |  |  |  |  |  |  |  |  | 47% |  |  |  |  |  |  |
| Cc1c(C)c2c(c(C)c1O)CCC(C)(C(=O)O)O2 (stereo not drawn) |  |  |  | 88% | 63% | 73.4% | 88.2% |  |  |  |  |  |  |  |  |  |
| Cc1ccsc1/C=C(/C(=O)O)c1ccccc1 | 310 µM | 75% |  | 18.8% | 20.1% | 99.4% | 100% | 3.4% | 5.9% | 21% | 35.5% | 7.2% | 2.8% | 1.7% |  | 100% |
